Reference: ChEMBL document CHEMBL3425405, “Discovery of Small Molecules for Up-Regulating the Translation of Antiamyloidogenic Secretase, a Disintegrin and Metalloproteinase 10 (ADAM10), by Binding to the G-Quadruplex-Forming Sequence in the 5' Untranslated Region (UTR) of Its mRNA” (J Med Chem, 2015)
Active and inactive are the calls of the source. No cut-off for these calls is given here.

Tests used:
[1] = Binding affinity to 5'-end biotinylated ADAM10 A10-RNA QGRS (unknown origin) by surface plasmon resonance assay method
Procedure, shortened: (§1)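 SPR with 5′-biotinylated A10-RNA-Wt or A10-RNA-Mut immobilized on a neutravidin chip in running buffer (50 mM Tris-HCl pH 7.5, 100 mM KCl). Ligand serial dilutions in running buffer injected at 20 μL/min for association, then dissociation. Chip regenerated with 50 mM NaOH between runs.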

[2] = Binding affinity to ADAM10 A10-RNA QGRS (unknown origin) by microscale thermophoresis method
[3] = Toxicity against human HeLa cells assessed as reduction in cell viability after 24 hrs by MTT assay; type: cell-based
[4] = Binding affinity to 5'-end biotinylated ADAM10 A10-mutant RNA QGRS (unknown origin) by surface plasmon resonance assay method; procedure, shortened: as §1
[5] = Effect on secondary structure of ADAM10 A10-RNA QGRS (unknown origin) by CD spectroscopy
HeLa [6] = experiment: Toxicity against human HeLa cells assessed as effect on cell number at 0.5 to 2.5 uM after 24 hrs; type: cell-based
Procedure, shortened: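 HeLa cells inspected for cell number and morphology before the luciferase read-out, after reporter-plasmid transfection and 24 h exposure to 0, 0.5, 1 or 2.5 μM compound.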

HeLa [7] = experiment: Binding affinity to ADAM10 A10-RNA QGRS (unknown origin) transfected in human HeLa cells assessed as increase in ADAM10 translation efficiency at 0.5 uM after 24 hrs by Renilla/firefly dual luciferase reporter assay; type: cell-based
Procedure, shortened: (§2)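 HeLa cells transfected with 0.8 μg A10-Wt, A10-Mut or A10-Del plasmid (G-quadruplex motif upstream of Renilla in psiCHECK-2). Screening: 24 h at a single 2 μM concentration. Follow-up: plasmid for 12 h, then 0, 0.5, 1 or 2.5 μM for 24 h. Renilla normalized to firefly, relative to untreated control; mean ± SD of three independent measurements.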

HeLa [8] = experiment: Binding affinity to ADAM10 A10-RNA QGRS (unknown origin) transfected in human HeLa cells assessed as increase in ADAM10 translation efficiency at 2.5 uM after 24 hrs by Renilla/firefly dual luciferase reporter assay; type: cell-based; procedure, shortened: as §2
HeLa [9] = experiment: Binding affinity to ADAM10 5'-UTR RNA QGRS (unknown origin) transfected in human HeLa cells assessed as increase in luciferase mRNA expression at 0.5 to 2.5 uM after 24 hrs by RT-PCR method; type: cell-based
HeLa [10] = experiment: Binding affinity to N-Ras RNA QGRS (unknown origin) transfected in human HeLa cells assessed as increase in ADAM10 translation efficiency at 2.5 uM after 24 hrs by Renilla/firefly dual luciferase reporter assay; type: cell-based
Procedure, shortened: (§3)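 HeLa cells carrying luciferase reporter plasmids with the N-Ras, Bcl-2 or VEGF 5′-UTR quadruplex (or its mutant) treated with compound up to 2.5 μM for 24 h. Renilla/firefly luciferase activity then measured.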

HeLa [11] = experiment: Binding affinity to Bcl-2 RNA QGRS (unknown origin) transfected in human HeLa cells assessed as increase in ADAM10 translation efficiency at 2.5 uM after 24 hrs by Renilla/firefly dual luciferase reporter assay; type: cell-based; procedure, shortened: as §3
HeLa [12] = experiment: Binding affinity to ADAM10 5'-UTR RNA QGRS (unknown origin) transfected in human HeLa cells assessed as increase in ADAM10 translation efficiency at 2.5 uM after 24 hrs by Renilla/firefly dual luciferase reporter assay; type: cell-based
Procedure, shortened: (§4)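 HeLa cells transfected with 0.8 μg 5′UTR-Wt or 5′UTR-Mut dual-luciferase plasmid. After 12 h, incubated 24 h with 0, 0.5, 1 or 2.5 μM compound. Renilla luciferase normalized to firefly and expressed relative to the ligand-free control; mean ± SD of three independent experiments, each in triplicate.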

HeLa [13] = experiment: Binding affinity to ADAM10 5'-UTR mutant RNA QGRS (unknown origin) transfected in human HeLa cells assessed as increase in ADAM10 translation efficiency at 1 uM after 24 hrs by Renilla/firefly dual luciferase reporter assay; type: cell-based; procedure, shortened: as §4
HeLa [14] = experiment: Binding affinity to ADAM10 5'-UTR mutant RNA QGRS (unknown origin) transfected in human HeLa cells assessed as increase in ADAM10 translation efficiency at 2.5 uM after 24 hrs by Renilla/firefly dual luciferase reporter assay; type: cell-based; procedure, shortened: as §4
HEK-APP [15] = experiment: Binding affinity to ADAM10 A10-RNA QGRS (unknown origin) transfected in HEK-APP cells assessed as increase in ADAM10 protein expression at 0.5 uM after 48 hrs by Western blotting method; type: cell-based
Procedure, shortened: (§5)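 HEK-APP cells (DMEM, 10% FBS, 2 mM glutamine, 0.2 mg/mL G418) treated with 0, 0.5, 0.75, 1 or 1.5 μM compound for 48 h. Lysates in Tris/NaCl/EDTA/1% Triton buffer immunoblotted for ADAM10, APP and β-actin; conditioned medium blotted for sAPPα. Signal by densitometry, normalized to β-actin, relative to blank control; mean ± SD, three independent experiments.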

HEK-APP [16] = experiment: Binding affinity to ADAM10 A10-RNA QGRS (unknown origin) transfected in HEK-APP cells assessed as increase in ADAM10 protein expression at 0.75 uM after 48 hrs by Western blotting method; type: cell-based; procedure, shortened: as §5
HEK-APP [17] = experiment: Binding affinity to ADAM10 A10-RNA QGRS (unknown origin) transfected in HEK-APP cells assessed as increase in ADAM10 protein expression at 1.5 uM after 48 hrs by Western blotting method; type: cell-based; procedure, shortened: as §5
HEK-APP [18] = experiment: Binding affinity to ADAM10 A10-RNA QGRS (unknown origin) transfected in HEK-APP cells assessed as change in ADAM10 mRNA expression at 0.5 to 1.5 uM after 48 hrs by RT-PCR method; type: cell-based
Procedure, shortened: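 HEK-APP cells cultured 48 h with 0, 0.5, 0.75, 1 or 1.5 μM compound. Total RNA isolated and ADAM10 mRNA measured by RT-PCR, normalized to β-actin.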

HEK293 [19] = experiment: Reduction in Abeta40 protein production in APP expressing HEK cells at 0.75 uM after 48 hrs by ELISA method; type: functional, Homo sapiens; set-up: scale not given: the % may be the effect or the level left
Procedure, shortened: (§6)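 HEK-APP cells treated 48 h with increasing compound concentrations (0.75, 1, 1.5 μM). Secreted Aβ40 in equal amounts of conditioned medium quantified by sandwich ELISA. Values expressed relative to blank control; mean ± SD of three independent experiments.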

HEK293 [20] = experiment: Reduction in Abeta40 protein production in APP expressing HEK cells at 1 uM after 48 hrs by ELISA method; type: functional, Homo sapiens; set-up: scale not given: the % may be the effect or the level left; procedure, shortened: as §6
HEK293 [21] = experiment: Reduction in Abeta40 protein production in APP expressing HEK cells at 1.5 uM after 48 hrs by ELISA method; type: functional, Homo sapiens; set-up: scale not given: the % may be the effect or the level left; procedure, shortened: as §6
[22] = Selectivity index, ratio of affinity to N-Ras RNA QGRS (unknown origin) to ADAM10 A10-Wt RNA QGRS (unknown origin) by Renilla/firefly dual luciferase reporter assay
[23] = Selectivity index, ratio of affinity to Bcl-2 RNA QGRS (unknown origin) to ADAM10 A10-Wt RNA QGRS (unknown origin) by Renilla/firefly dual luciferase reporter assay

- Kd [1]: 6.1 µM
- Kd [2]: 4.9 µM
- Activity [4]: inactive
- Activity [5]: inactive
- Selectivity Index [22]: 3
- Selectivity Index [23]: 3
SMILES: CCn1c2ccccc2c2cc(/C=C/c3cc(N4CCN(C)CC4)c4ccccc4[n+]3C)ccc21.[I-]
- IC50 at 24 h [3]: 20.9 µM
- Activity (HeLa [6]): Non-toxic
- Activity (HeLa [7]): 14.1%
- Activity (HeLa [8]): 87.3%
- Activity (HeLa [9]): inactive
- Activity (HeLa [10]): 20%
- Activity (HeLa [11]): 20%
- Activity (HeLa [12]): 44.8%
- Activity (HeLa [13]): inactive
- Activity (HeLa [14]): inactive
- Activity (HEK-APP [15]): 20.2%
- Activity (HEK-APP [16]): 55.1%
- Activity (HEK-APP [17]): 92.9%
- Activity (HEK-APP [18]): inactive
- Activity (HEK293 [19]): 7.7%
- Activity (HEK293 [20]): 20.7%
- Activity (HEK293 [21]): 40.8%
